Measurements: ChEMBL document CHEMBL4651341, “The discovery of a novel series of compounds with single-dose efficacy against juvenile and adult Schistosoma species” (PLoS Negl Trop Dis, 2021)
Values after ≈ are worked out from the molar mass of the structure shown.

How the values were obtained:
[1] = Percentage of parent compound remaining after incubation for 30 minutes with cyropreserved mouse hepatocytes at a concentration of 1uM compound and […], determined by LCMS; type: ADME, tissue-based, Hepatocyte; conditions: cryopreserved mouse hepatocytes, read-out: Stability
In short: (§1)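 Compound was incubated at 1 µM final (2 µM working solution mixed 1:1 with hepatocyte suspension) in supplemented KHB pH 7.4. Conditions: 37 °C, 5% CO2, gentle mixing, duplicates. Reaction quenched with ice-cold acetonitrile containing standard; analysed by LC-MS/MS. % remaining = AUC at t / AUC at T0.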

[2] = Mean plasma concentration at 24h in Swiss albino male mice at […] per compound (administered orally in a mixture of 5 compounds to 3 mice) assessed by LCMS/MS.; type: ADME, organism-based; conditions: mouse, po
[3] = Mean volume of distribution at steady state in Swiss albino male mice at 1 mg/kg per compound (administered iv in a mixture of 5 compounds to 3 mice) assessed by LCMS/MS.; type: ADME, organism-based; conditions: mouse, in vivo, read-out: Volume
In short: (§2)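 Male Swiss albino mice (~30 g), 3 per experiment, mostly dosed as mixtures of 5 compounds iv via the lateral tail vein. Vehicle: 10% DMSO/90% 50 mM Na2HPO4 with 0.5% Tween-80. Plasma stored at −20 °C and quantified by LC-MS after acetonitrile precipitation.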

[4] = Mean oral bioavailability in Swiss albino male mice at […] per compound (administered in a mixture of 5 compounds to 3 mice) assessed by LCMS/MS.; further: dose 2.5 mg/kg; type: ADME, organism-based; conditions: male, Swiss albino, mouse, in vivo, read-out: Bioavailability
[5] = Plasma protein binding determined at 1uM by LC-MS/MS.; type: ADME, cell-free; conditions: mouse
[6] = Mean time to peak plasma concentration in Swiss albino male mice at […] per compound (administered orally in a mixture of 5 compounds to 3 mice) assessed by LCMS/MS.; type: ADME, organism-based; conditions: mouse, po
[7] = Mean half-life in Swiss albino male mice at 1 mg/kg per compound (administered iv in a mixture of 5 compounds to 3 mice) assessed by LCMS/MS.; type: ADME, organism-based; conditions: mouse, in vivo; in short: as §2
[8] = Mean observed clearance in Swiss albino male mice at 1 mg/kg per compound (administered iv in a mixture of 5 compounds to 3 mice) assessed by LCMS/MS.; type: ADME, organism-based; conditions: male, Swiss albino, mouse, in vivo, read-out: Clearance (converted)
In short: as §2, with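 “Tween-80. Blood sampled at 5, 15, 30 min and 1, 2, 4, 8, 24 h.” for “Tween-80.”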

[9] = Partition coefficient of compound between n-octanol and PBS (pH7.4); type: physicochemical; conditions: octanol/water, pH 7.4
In short: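 Shake-flask method using octanol and PBS pH 7.4, each pre-saturated with the other. Compound was shaken 2 h at 850 rpm, 25 °C, then the phases were separated by centrifugation and both layers diluted and analysed by LC-MS/MS. LogD = log(octanol AUC × relative dilution / buffer AUC).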

[10] = Mean AUC inf in Swiss albino male mice at 1 mg/kg per compound (administered iv in a mixture of 5 compounds to 3 mice) assessed by LCMS/MS.; type: ADME, organism-based; conditions: male, Swiss albino, mouse, in vivo
In short: as §2, with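 “Tween-80. Blood sampled at 5, 15, 30 min and 1, 2, 4, 8, 24 h.” for “Tween-80.”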

[11] = Plasma protein binding determined at 10uM by LC-MS/MS.; type: ADME, cell-free; conditions: mouse
In short: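 Equilibrium dialysis of plasma spiked at 10 µM (0.1% DMSO) against PBS pH 7.4, 6 h at 37 °C, duplicates. Both chambers analysed by LC-MS/MS after acetonitrile precipitation. % free = buffer/plasma area ratio; recovery also calculated.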

Schistosoma mansoni [12] = experiment: Concentration required to kill 50% of 21 day old worms 5 days after drug treatment.; type: functional, organism-based; conditions: Puerto Rican, 120 h
In short: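 Juvenile S. mansoni (Puerto Rican strain) were perfused from CD1 mice 3 weeks post-infection and washed. They were cultured 6–8 per well in 200 µL DMEM with 2 mM glutamine, penicillin/streptomycin and 10% FCS at 37 °C, 5% CO2. Viability of individual worms was scored on day 5 after dosing (120 h).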

[13] = Solubility at 25 degC of compound (diluted from DMSO) in PBS at pH 7.4 determined after 24h (1h sonication, 22h shaking, 1h sonication) by LCMS/MS; type: physicochemical
Schistosoma mansoni [14] = experiment: Concentration required to kill 50% of 42 day old worms 5 days after drug treatment.; type: functional, organism-based; conditions: Puerto Rican, 120 h
In short: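 Adult S. mansoni were perfused from CD1 mice 6 weeks post-infection and washed. They were cultured 3 pairs per well in 1 mL DMEM with 2 mM glutamine, penicillin/streptomycin and 10% FCS […] at 37 °C, 5% CO2. Viability of individual worms was scored on day 5 (120 h).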

[15] = Mean plasma concentration at 4h in Swiss albino male mice at […] per compound (administered orally in a mixture of 5 compounds to 3 mice) assessed by LCMS/MS.; type: ADME, organism-based; conditions: mouse, po
[16] = Concentration required to kill 50% HepG2 cells as detected by MTT staining; type: toxicity, cell-based; conditions: homo sapiens, read-out: TC50 (the source's name)
[17] = Percentage of parent compound remaining after incubation for 90 minutes with cyropreserved mouse hepatocytes at a concentration of 1uM compound and […], determined by LCMS; type: ADME, tissue-based, Hepatocyte; conditions: cryopreserved mouse hepatocytes, read-out: Stability; in short: as §1
[18] = Percentage of parent compound remaining after incubation for 90 minutes with cyropreserved human hepatocytes at a concentration of 1uM compound and 1 million cells/uL, determined by LCMS/MS; type: ADME, tissue-based, Hepatocyte; conditions: cryopreserved human hepatocytes, read-out: Stability; in short: as §1
[19] = Concentration of drug in plasma at 4h following oral drug adminstration at given dose. Determined by LCMS/MS; type: ADME, organism-based; conditions: CD1, mouse
In short: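 Plasma sampled from the mice of the efficacy experiments, each animal sampled once: one animal per group at 1, 4 and 8 h, two per group at 24 h. Plasma prepared by acetonitrile protein precipitation and analysed by LC-MS against a 10-point calibration line spiked in blank matrix, with QCs at three or more levels.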

[20] = Concentration required to kill 50% MRC-5 cells as detected by Alamar blue staining; type: toxicity, cell-based, MRC5; conditions: homo sapiens, read-out: TC50 (the source's name)

Structure (SMILES) | remaining at 0.5 h, 1 µM [1] | concentration at 24 h [2] | Vd [3] | bioavailability [4] | Binding [5] | Tmax [6] | half-life [7] | clearance [8] | Lipophilicity [9] | AUC(0-inf) [10] | Binding [11] | solubility kinetic at 24 h [13] | concentration at 4 h [15] | remaining at 1.5 h, 1 µM [17] | remaining at 1.5 h, 1 µM [18] | concentration at 4 h [19] | EC50 (Schistosoma mansoni [12]) | EC50 (Schistosoma mansoni [14]) | CC50 [16] | CC50 [20]
CCc1nc2cnc(-c3ccc(F)c(C(C)C)c3)cn2c1-c1ccc2[nH]ncc2c1F | – | – | – | – | – | – | – | – | – | – | – | – | – | 59.3% | 37.8% | – | 5.4 nM | 3.9 nM | 11.3 µM | –
CC(C)c1cc(-c2cn3c(-c4ccc5[nH]ncc5c4F)c(C4CCC4)nc3cn2)ccc1F | – | – | – | – | – | – | – | – | – | – | – | 1.35 µM (≈ 0.599 µg/mL) | – | 52.1% | 25.3% | – | 4.3 nM | 7.3 nM | 10.9 µM | –
CC(C)c1nc2cnc(-c3cccc(C(F)(F)F)c3)cn2c1-c1ccc(OP(=O)(O)O)cc1F | 39.6% | 0.1 ng/mL | 1.26 L/kg | 5.44% | – | 15 min | 31.7 min | 69 mL/min/kg | 0.075 = | 131 ng·h/mL | 96.805% | 204 µM (≈ 101 µg/mL) | 5.46 ng/mL | – | – | – | 127 nM | < 48.8 nM | 9.2 µM | –
CC(C)c1cc(-c2cn3c(-c4ccc5[nH]ncc5c4F)c(C(C)C)nc3cn2)ccc1F | – | 4.17 ng/mL | 4.48 L/kg | 64% | – | 30 min | 341 min | 15 mL/min/kg | – | 558 ng·h/mL | – | 0.784 µM (≈ 0.338 µg/mL) | 119 ng/mL | 46.2% | 37.7% | – | 4.96 nM | 3.98 nM | 11 µM | –
Fc1ccc(-c2cn3c(-c4ccc5[nH]ncc5c4F)c(C4CC4)nc3cn2)cc1S(F)(F)(F)(F)F | – | – | – | – | – | – | – | – | – | – | – | 0.823 µM (≈ 0.423 µg/mL) | – | 88.6% | 101% | – | 29.5 nM | 17.3 nM | 14.8 µM | –

Now from value to compound, other results behind:

remaining at 0.5 h, 1 µM [1] | concentration at 24 h [2] | Vd [3] | bioavailability [4] | Binding [5] | Tmax [6] | half-life [7] | clearance [8] | Lipophilicity [9] | AUC(0-inf) [10] | Binding [11] | solubility kinetic at 24 h [13] | concentration at 4 h [15] | remaining at 1.5 h, 1 µM [17] | remaining at 1.5 h, 1 µM [18] | concentration at 4 h [19] | Structure (SMILES) | EC50 (Schistosoma mansoni [12]) | EC50 (Schistosoma mansoni [14]) | CC50 [16] | CC50 [20]
58.7% | 1.9 ng/mL | 9.55 L/kg | 58.4% | 100% | 15 min | 268 min | 41.2 mL/min/kg | 4.84 = | 203 ng·h/mL | 99.965% | 17.1 µM (≈ 7.55 µg/mL) | 43.9 ng/mL | – | – | – | Oc1ccc(-c2c(C(F)(F)F)nc3cnc(-c4cccc(C(F)(F)F)c4)cn23)c(F)c1 | < 443 nM | < 48.8 nM | – | –
– | – | – | – | – | 60 min | – | – | 4.19 = | – | – | – | 318 ng/mL | – | – | 1150 ng/mL | CC(C)c1nc2cnc(-c3ccc(F)c(C(F)(F)F)c3)cn2c1-c1ccc2[nH]ncc2c1F | – | – | 12 µM | –
64.1% | 0.1 ng/mL | 2.98 L/kg | 13.5% | – | 15 min | 137 min | 48.5 mL/min/kg | 3.39 = | 172 ng·h/mL | 99.805% | 1.54 µM (≈ 0.624 µg/mL) | 7.79 ng/mL | – | – | – | Cc1nc2cnc(-c3ccc(F)c(C(F)(F)F)c3)cn2c1-c1ccc(O)cc1F | < 641 nM | < 780 nM | > 11.1 µM | 15.8 µM
74.1% | 0.1 ng/mL | 0.918 L/kg | 41.7% | – | 15 min | 177 min | 9.63 mL/min/kg | 3.12 = | 870 ng·h/mL | 99.595% | 2.88 µM (≈ 1.13 µg/mL) | 171 ng/mL | – | – | – | Oc1cc(F)c(-c2cnc3cnc(-c4cccc(C(F)(F)F)c4)cn23)c(F)c1 | 2650 nM | 2380 nM | 23.1 µM | 8.13 µM
